Source: PubChem
FLuc inh counter: firefly luciferase enzyme inhibitors, primary screen, artefact control for luciferase-based inhibitor screens, biochemical, luminescence, ATPLite; Luciferin 4-monooxygenase (Photinus pyralis), P08659; 10 min; inhibition, % at 10 µM; 200,000 tested, 1.5% active; AID 1006, 2008;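 active = inhibition above about 50% when tested at 10 µM, limit read from the data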
Target sequence (P08659 whole entry, looked up): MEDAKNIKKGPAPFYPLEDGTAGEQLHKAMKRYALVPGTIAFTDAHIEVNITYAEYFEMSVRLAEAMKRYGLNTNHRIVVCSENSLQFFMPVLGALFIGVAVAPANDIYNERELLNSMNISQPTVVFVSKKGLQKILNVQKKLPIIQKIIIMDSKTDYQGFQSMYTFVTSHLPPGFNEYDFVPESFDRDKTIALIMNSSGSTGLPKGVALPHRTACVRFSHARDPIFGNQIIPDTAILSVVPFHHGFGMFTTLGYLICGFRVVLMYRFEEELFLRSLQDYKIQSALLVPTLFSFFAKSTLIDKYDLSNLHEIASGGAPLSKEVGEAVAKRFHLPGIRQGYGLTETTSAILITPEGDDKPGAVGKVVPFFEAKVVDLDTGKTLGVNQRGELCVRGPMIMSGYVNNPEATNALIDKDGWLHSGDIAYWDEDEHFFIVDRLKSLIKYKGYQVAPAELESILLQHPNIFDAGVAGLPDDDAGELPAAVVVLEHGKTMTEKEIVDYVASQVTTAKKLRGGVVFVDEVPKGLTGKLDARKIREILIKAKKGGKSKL
NF-kB neuron act: activators of NF-kB expression in neurons, primary screen, cell-based, HTS; human neuronal cells, NF-kB reporter expression; active compounds read high; AID 1239, 2008; 190,000 tested, 1.6% active; fold change at 12.5 µM; in the data active = fold change above about 3.3
Pf gamet viab: late stage P. falciparum gametocyte viability inhibitors, primary screen, ATP luminescence, HTS | P. falciparum stage V gametocytes, 24 h | inhibition, % at 10.9 µM | 150,000 tested, 0.065% active;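 active = inhibition above the mean plus 3 SD of compounds within the control limits, set per campaign, cut at about 38% in these data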;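 note: 0% = DMSO wells and 100% = medium only without gametocytes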
APP 5'UTR act: activators of APP 5'UTR luciferase reporter, primary screen, SH-SY5Y cells; 190,000 tested, 1% active; SH-SY5Y APP 5'UTR luciferase reporter, luminescence; zero percent = DMSO vehicle wells; activation, % at 2 µM;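 active = activation above a set limit, based on mean plus 3 SD of controls, cut at about 140% in these data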
FLuc stim CS: FLuc activators, initial screening, artefact control for FLuc-dependent activation tests, biochemical, ATPlite luminescence; 200,000 tested, under 10 active; activation factor at 10 µM; Luciferin 4-monooxygenase (Photinus pyralis), P08659; AID 1027, 2008; ATPlite luciferase biochemical, 10 min; 0 = ATP-free wells, 1 = DMSO control;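 active = luciferase activation factor, scaled between plate controls, of at least 2 with compound at 10 µM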
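Assay system: Luciferase/luciferin detection reagent, cell-free biochemical luciferase assay / Also added: ATP substrate / Schedule: 10 min at ambient temperature / Measured by: luminescence measurement of luciferase light output / Benchmarks: low control with PBS replacing ATP, high control enzyme plus ATP without compound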
STAT1 act: STAT1 signaling activators, primary screen, cell-based, HTS, luciferase reporter; NIH 3T3 STAT1-luciferase reporter, IFN-gamma, luminescence; 100% = IFN-gamma alone, no compound; activation (% of control), % at 5.5 µM; 200,000 tested, 2.6% active;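 active = activation above the screen-wide mean activation plus 3 SD, cut at about 130% in these data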;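 note: raw ratio to IFN-gamma control signal so 100% means no change and 0% no light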
STAT1 activ conf: STAT1 signaling activators, confirmation, cell-based, HTS, luciferase reporter. shares compounds with STAT1 act. NIH 3T3 STAT1-luciferase reporter, IFN-gamma potentiation, luminescence; 100% = IFN-gamma EC80 alone, no compound. activation (% of control), % at 5.7 µM. 1,200 tested, 97% active. AID 1262, 2008;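 active = activation above a set limit carried over from the earlier primary STAT1 screen, cut at about 140% in these data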;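 note: simple ratio to median IFN-gamma plus DMSO wells so 0% means no light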
NFkB act: NF-kB reporter activators, TNF-alpha stimulated, counter-screen for STAT1 activator project, cell-based, HEK293T, luciferase luminescence; 1,200 tested, 43% active; 100% = TNF-alpha with vehicle only; shares compounds with STAT1 act; activation (% of control), % at 5.7 µM; AID 1306, 2008;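 active = activation above the mean of solvent-only control wells plus 3 SD, set per campaign, cut at about 130% in these data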;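 note: TNF-alpha given at a submaximal dose yielding about 80% of full reporter signal; values are well signal over median control so 100% means no change and 0% no light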
STAT3 act 2: STAT3 reporter activation by STAT1 hits, confirmation, counter-screen for STAT1 activator project, U3A cells, luciferase, luminescence. shares compounds with STAT1 act. IL-6; cells lack STAT1; 100 = IL-6 alone, no compound effect. activation (% of control), % at 5.7 µM. 1,200 tested, 46% active. AID 1316, 2008;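 active = activation above the solvent-only control well mean plus 3 SD, set per plate batch, cut at about 110% in these data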;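 note: 0% = no luminescence and 100% = median IL-6 plus DMSO wells; higher means more STAT3 reporter activation so hits are non-selective activators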
An asterisk follows results filed as active; x = no result given. This is a sample that favours compounds with a hit; in the whole collection about 3.5% have one here.

SMILES | FLuc inh counter | NF-kB neuron act | Pf gamet viab | APP 5'UTR act | FLuc stim CS | STAT1 act | STAT1 activ conf | NFkB act | STAT3 act 2
c1ccc2c(c1)Cn1c-2nc2ccccc21 | 63.6* | 4.7* | -6.0 | 76.0 | 0.4 | 158.5* | 189.4* | 129.2 | 95.2
Cn1cc(S(=O)(=O)N2CCc3ccccc3C2)c(=O)n(C)c1=O | -8.8 | 0.95 | x | 7.5 | 1.1 | 100.8 | x | x | x
CC(/C=N/NC(=O)c1cccs1)=C\c1ccco1 | 56.7* | 5.55* | -12.4 | 160.1* | 0.4 | 171.4* | 172.6* | 128.0 | 109.5
CC(=O)Nc1cccc(-c2csc(Nc3ccc(Cl)cn3)n2)c1 | 19.4 | 6.51* | 11.2 | 182.2* | 0.8 | 201.6* | 248.7* | 161.2* | 101.8
Cc1ccc(/C=C/C(=O)Nc2ccccc2C(N)=O)cc1 | 93.4* | 5.32* | -33.8 | 183.4* | 0.1 | 152.5* | 179.8* | 111.9 | 88.1
Cc1cc(C(=O)Cn2nc(C(=O)O)c3ccccc3c2=O)c(C)n1C1CC1 | 10.7 | 0.75 | 20.4 | 26.4 | 0.9 | 115.2 | x | x | x
C=CCNc1oc(/C=C/c2ccccc2)nc1C#N | 20.2 | 7.24* | x | 173.9* | 0.8 | 155.2* | 196.9* | 143.7* | 113.7*
O=C(Nc1ccc(N2CCOCC2)c(Cl)c1)c1cc2ccccc2o1 | 12.2 | 2.2 | x | 84.1 | 0.9 | 169.9* | 178.7* | 127.6 | 93.9
CC(C)c1ccc(NC(=O)N2CCc3ccccc3C2)cc1 | 10.3 | 3.01 | -13.6 | 86.2 | 0.9 | 155.5* | 147.9* | 130.9 | 119.5*
Cc1cnc(NC(=O)c2sc3ccccc3c2Cl)s1 | 93.2* | 4.57* | -23.9 | 106.9 | 0.1 | 158.9* | 172.3* | 70.9 | 79.1
Cc1ccc(CN(C(=O)c2cc3ccccc3oc2=O)C2CCS(=O)(=O)C2)cc1 (stereo unspecified) | -4.1 | 1.96 | 9.4 | 30.9 | 1 | 111.7 | x | x | x
CCc1cc(CNC(=O)CCc2nnc(CCCc3ccccc3)o2)on1 | -0.2 | 3.4* | -3.6 | 69.8 | 1 | 158.0* | 168.1* | 124.7 | 115.1*
Cc1cccc(NC(=O)Nc2ccc(C#N)cc2)n1 | 1.1 | 1.24 | x | 16.1 | 1 | 208.2* | 140.9* | 135.8* | 125.3*
O=C(Nc1ccc(N2CCCCC2)cc1)c1ccc(F)cc1 | 42.9 | 2.45 | -39.2 | 113.0 | 0.6 | 161.7* | 215.9* | 129.6 | 101.8
CCCn1c(C(O)c2ccc(OC)c(OC)c2)nc2ccccc21 (stereo unspecified) | x | x | -5.6 | x | x | x | x | x | x
N#CCN1CCN(CC(=O)Nc2ccc(OCc3ccccc3)cc2)CC1 | -7.4 | 1.26 | x | 12.6 | 1.1 | 95.8 | x | x | x
COc1ccccc1C1=NOC(CN2C(=O)c3ccccc3S2(=O)=O)C1 (stereo unspecified) | x | x | -28.6 | x | x | x | x | x | x
O=C(CSc1ccc2nnc(-c3ccccn3)n2n1)Nc1ccc2c(c1)OCO2 | -1.8 | 1.19 | x | -3.4 | 1 | 101.7 | x | x | x
O=C(NCCc1cccs1)c1ccc(Cl)c(Cl)c1 | 23.1 | 3.77* | 1.9 | 63.1 | 0.8 | 159.4* | 163.7* | 129.7 | 107.0
O=C(CCc1nnc(CCCc2ccccc2)o1)N1CCCCCC1 | -2.6 | 2.32 | 4.5 | 75.5 | 1 | 153.4* | 142.4* | 121.8 | 107.5
Clc1ccc(-c2cn3cc(Br)ccc3n2)cc1Cl | 53.4* | 7.16* | x | 200.7* | 0.5 | 164.9* | 222.2* | 100.0 | 121.6*
CC(C)CSc1nnc2c(n1)[nH]c1ccccc12 | 28.4 | 4.83* | x | 129.7 | 0.7 | 152.8* | 248.9* | 113.2 | 89.2
Nc1nc(-c2cccnc2)nc2sc3c(c12)CCCC3 | 84.9* | 5.61* | 11.8 | 93.3 | 0.2 | 159.2* | 212.9* | 146.2* | 116.4*
COc1ccc2oc(=N)c(C(=O)Nc3ccccc3)cc2c1 | 64.3* | 5.24* | -20.2 | 133.0 | 0.4 | 162.1* | 196.5* | 137.9* | 135.6*
CC(C)Cc1cc(C(=O)Nc2ccc(Br)cc2)no1 | x | x | 15.9 | x | x | x | x | x | x
SMILES | FLuc inh counter | NF-kB neuron act | Pf gamet viab | APP 5'UTR act | FLuc stim CS | STAT1 act | STAT1 activ conf | NFkB act | STAT3 act 2
Cc1ccn2cc(-c3cccc(NC(=O)CCC(=O)O)c3)nc2c1 | x | x | 18.7 | x | x | x | x | x | x
O=c1/c(=C/c2ccc(O)cc2)sc2nc3cc(Br)cnc3n12 | -0.9 | 1.4 | x | -20.7 | 1 | 110.5 | x | x | x
O=c1c2c(nc3cc(-c4ccc(F)cc4)[nH]n13)CCCC2 | 67.6* | 3.36* | 1.4 | 167.6* | 0.3 | 176.7* | 240.4* | 115.1 | 92.5
COc1ccc(NC(=O)c2noc3c2CCCCC3)cc1 | 24.4 | 6.73* | 8.7 | 166.0* | 0.8 | 168.8* | 211.7* | 138.4* | 102.5
Cc1cc(Br)cc(C=Nc2ccc(N3CCOCC3)cc2)c1O | x | x | -36.9 | x | x | x | x | x | x
Cc1nc(NC(=O)c2csc3ccccc23)sc1C | 27.6 | 7.52* | x | 150.9* | 0.7 | 175.5* | 255.6* | 137.3* | 110.9*
O=C1c2cccc3c([N+](=O)[O-])ccc(c23)C(=O)N1CCc1ccccn1 | x | x | -32.4 | x | x | x | x | x | x
O=S(=O)(NCCOC12CC3CC(CC(C3)C1)C2)c1cccc2nsnc12 | -2.7 | 0.73 | -8.6 | 32.0 | 1 | 95.1 | x | x | x
O=c1c(Cl)c(NCCCO)cnn1-c1nc2ccccc2[nH]1 | 37.6 | 2.71 | 19.6 | 1.9 | 0.6 | 110.0 | x | x | x
O=C(CSc1nnc(NCc2ccccc2)s1)N1CCOCC1 | 13.7 | 1.15 | 20.2 | -13.8 | 0.9 | 101.2 | x | x | x
O=C(CCSCc1ccccc1F)NCc1cccnc1 | -10.0 | 1.5 | 4.9 | 3.0 | 1.1 | 109.9 | x | x | x
Cc1cc(OCC(=O)O)c2cccc(C)c2n1 | -7.0 | 0.98 | x | -3.2 | 1.1 | 95.4 | x | x | x
COc1ccc(C(=O)O/N=C2\C(=O)N(C)c3ccccc32)cc1 | x | x | -5.6 | x | x | x | x | x | x
